Test results taken from ChEMBL document CHEMBL1140949, “Synthesis and evaluation of vancomycin aglycon analogues that bear modifications in the N-terminal D-leucyl amino acid” (2009).
Converted amounts (≈) assume the structure as drawn.

Experiments:
Staphylococcus aureus = test: Antimicrobial activity against vancomycin-sensitive Staphylococcus aureus ATCC 25923 after 24 hrs by microtiter plate based antimicrobial assay; type: functional; conditions: ATCC 25923, 24 h
How it was run: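 Microtiter plate broth assay against vancomycin-sensitive S. aureus ATCC 25923. Unstable hydrazine-bearing analogues were tested within one day of freeing the hydrazine. They were used as crude deprotected material without reverse-phase HPLC purification, because purification caused decomposition.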

Enterococcus faecalis = test: Antimicrobial activity against vancomycin-resistant Enterococcus faecalis BM4166 after 24 hrs by microtiter plate based antimicrobial assay; type: functional
How it was run: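 VanA-type vancomycin-resistant E. faecalis BM4166, with inducible resistance that switches cell-wall precursors from D-Ala-D-Ala to D-Ala-D-Lac on glycopeptide exposure. MIC measured in a microtiter plate format. Unstable hydrazine analogues were assayed within one day of deprotection, as crude material without HPLC purification.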

| SMILES | MIC (Staphylococcus aureus) [µg/mL] | MIC (Enterococcus faecalis) [µg/mL] |
| --- | --- | --- |
| CN[C@H](Cc1cccc(NC(=N)N)c1)C(=O)N[C@H]1C(=O)N[C@@H](CC(N)=O)C(=O)N[C@H]2C(=O)N[C@H]3C(=O)N[C@H](C(=O)N[C@H](C(=O)O)c4cc(O)cc(O)c4-c4cc3ccc4O)[C@H](O)c3ccc(c(Cl)c3)Oc3cc2cc(c3O)Oc2ccc(cc2Cl)[C@H]1O.O=C(O)C(F)(F)F | 10 | 320 |
| CN[C@H](Cc1cccc(NN)c1)C(=O)N[C@H]1C(=O)N[C@@H](CC(N)=O)C(=O)N[C@H]2C(=O)N[C@H]3C(=O)N[C@H](C(=O)N[C@H](C(=O)O)c4cc(O)cc(O)c4-c4cc3ccc4O)[C@H](O)c3ccc(c(Cl)c3)Oc3cc2cc(c3O)Oc2ccc(cc2Cl)[C@H]1O.O=C(O)C(F)(F)F | 10 | 320 |
| CN[C@H](Cc1cccc(N)c1)C(=O)N[C@H]1C(=O)N[C@@H](CC(N)=O)C(=O)N[C@H]2C(=O)N[C@H]3C(=O)N[C@H](C(=O)N[C@H](C(=O)O)c4cc(O)cc(O)c4-c4cc3ccc4O)[C@H](O)c3ccc(c(Cl)c3)Oc3cc2cc(c3O)Oc2ccc(cc2Cl)[C@H]1O.O=C(O)C(F)(F)F | 20 | 320 |
| CN[C@H](Cc1cccc(CN)c1)C(=O)N[C@H]1C(=O)N[C@@H](CC(N)=O)C(=O)N[C@H]2C(=O)N[C@H]3C(=O)N[C@H](C(=O)N[C@H](C(=O)O)c4cc(O)cc(O)c4-c4cc3ccc4O)[C@H](O)c3ccc(c(Cl)c3)Oc3cc2cc(c3O)Oc2ccc(cc2Cl)[C@H]1O.O=C(O)C(F)(F)F | > 10 | 640 |
| CN[C@H](COC(C)(C)C)C(=O)N[C@H]1C(=O)N[C@@H](CC(N)=O)C(=O)N[C@H]2C(=O)N[C@H]3C(=O)N[C@H](C(=O)N[C@H](C(=O)O)c4cc(O)cc(O)c4-c4cc3ccc4O)[C@H](O)c3ccc(c(Cl)c3)Oc3cc2cc(c3O)Oc2ccc(cc2Cl)[C@H]1O.O=C(O)C(F)(F)F | 20 | 320 |
| CN[C@@H](C(=O)N[C@H]1C(=O)N[C@@H](CC(N)=O)C(=O)N[C@H]2C(=O)N[C@H]3C(=O)N[C@H](C(=O)N[C@H](C(=O)O)c4cc(O)cc(O)c4-c4cc3ccc4O)[C@H](O)c3ccc(c(Cl)c3)Oc3cc2cc(c3O)Oc2ccc(cc2Cl)[C@H]1O)[C@H](C)O.O=C(O)C(F)(F)F | 40 | 800 |
| CN[C@H](CO)C(=O)N[C@H]1C(=O)N[C@@H](CC(N)=O)C(=O)N[C@H]2C(=O)N[C@H]3C(=O)N[C@H](C(=O)N[C@H](C(=O)O)c4cc(O)cc(O)c4-c4cc3ccc4O)[C@H](O)c3ccc(c(Cl)c3)Oc3cc2cc(c3O)Oc2ccc(cc2Cl)[C@H]1O.O=C(O)C(F)(F)F | 40 | 800 |
| CCNC(=O)Nc1cccc(C[C@@H](NC)C(=O)N[C@H]2C(=O)N[C@@H](CC(N)=O)C(=O)N[C@H]3C(=O)N[C@H]4C(=O)N[C@H](C(=O)N[C@H](C(=O)O)c5cc(O)cc(O)c5-c5cc4ccc5O)[C@H](O)c4ccc(c(Cl)c4)Oc4cc3cc(c4O)Oc3ccc(cc3Cl)[C@H]2O)c1.O=C(O)C(F)(F)F | 31 | 640 |
| CN[C@H](Cc1cccc(CNN)c1)C(=O)N[C@H]1C(=O)N[C@@H](CC(N)=O)C(=O)N[C@H]2C(=O)N[C@H]3C(=O)N[C@H](C(=O)N[C@H](C(=O)O)c4cc(O)cc(O)c4-c4cc3ccc4O)[C@H](O)c3ccc(c(Cl)c3)Oc3cc2cc(c3O)Oc2ccc(cc2Cl)[C@H]1O.O=C(O)C(F)(F)F | 1.25 | 170 |
| CN[C@H](CCNN)C(=O)N[C@H]1C(=O)N[C@@H](CC(N)=O)C(=O)N[C@H]2C(=O)N[C@H]3C(=O)N[C@H](C(=O)N[C@H](C(=O)O)c4cc(O)cc(O)c4-c4cc3ccc4O)[C@H](O)c3ccc(c(Cl)c3)Oc3cc2cc(c3O)Oc2ccc(cc2Cl)[C@H]1O.O=C(O)C(F)(F)F | 10 | > 400 |
| CN[C@H](CC(C)C)C(=O)N[C@H]1C(=O)N[C@@H](CC(N)=O)C(=O)N[C@H]2C(=O)N[C@H]3C(=O)N[C@H](C(=O)N[C@H](C(=O)O)c4cc(O)cc(O)c4-c4cc3ccc4O)[C@H](O)c3ccc(c(Cl)c3)Oc3cc2cc(c3O)Oc2ccc(cc2Cl)[C@H]1O [VANCOMYCIN AGLYCON] | 0.625 (≈ 0.546 µM) | 640 (≈ 559 µM) |
| CN[C@H](CC(C)C)C(=O)N[C@H]1C(=O)N[C@@H](CC(N)=O)C(=O)N[C@H]2C(=O)N[C@H]3C(=O)N[C@H](C(=O)N[C@H](C(=O)O)c4cc(O)cc(O)c4-c4cc3ccc4O)[C@H](O)c3ccc(c(Cl)c3)Oc3cc2cc(c3O[C@@H]2O[C@H](CO)[C@@H](O)[C@H](O)[C@H]2O[C@H]2C[C@](C)(N)[C@H](O)[C@H](C)O2)Oc2ccc(cc2Cl)[C@H]1O [VANCOMYCIN] | 1.25 (≈ 0.863 µM) | 2000 (≈ 1380 µM) |
